Blank lines part the entries; values can stand above or below the compound they belong to.
What was measured:
Assay type in all cases: cell-based
[1] = molecular target: T1, human TMEM16A (Homo sapiens, UniProt Q5XXA6, DEL476-501); assay: Single-shot microfluidics YFP fluorescence iodide influx assay, TMEM16A; settings: TMEM16A-expressing FRT cells; fitted dose-response, Fig. 4B
T1 sequence (Q5XXA6 with tags, fused parts or gaps isoform Q5XXA6-5 DEL539-564): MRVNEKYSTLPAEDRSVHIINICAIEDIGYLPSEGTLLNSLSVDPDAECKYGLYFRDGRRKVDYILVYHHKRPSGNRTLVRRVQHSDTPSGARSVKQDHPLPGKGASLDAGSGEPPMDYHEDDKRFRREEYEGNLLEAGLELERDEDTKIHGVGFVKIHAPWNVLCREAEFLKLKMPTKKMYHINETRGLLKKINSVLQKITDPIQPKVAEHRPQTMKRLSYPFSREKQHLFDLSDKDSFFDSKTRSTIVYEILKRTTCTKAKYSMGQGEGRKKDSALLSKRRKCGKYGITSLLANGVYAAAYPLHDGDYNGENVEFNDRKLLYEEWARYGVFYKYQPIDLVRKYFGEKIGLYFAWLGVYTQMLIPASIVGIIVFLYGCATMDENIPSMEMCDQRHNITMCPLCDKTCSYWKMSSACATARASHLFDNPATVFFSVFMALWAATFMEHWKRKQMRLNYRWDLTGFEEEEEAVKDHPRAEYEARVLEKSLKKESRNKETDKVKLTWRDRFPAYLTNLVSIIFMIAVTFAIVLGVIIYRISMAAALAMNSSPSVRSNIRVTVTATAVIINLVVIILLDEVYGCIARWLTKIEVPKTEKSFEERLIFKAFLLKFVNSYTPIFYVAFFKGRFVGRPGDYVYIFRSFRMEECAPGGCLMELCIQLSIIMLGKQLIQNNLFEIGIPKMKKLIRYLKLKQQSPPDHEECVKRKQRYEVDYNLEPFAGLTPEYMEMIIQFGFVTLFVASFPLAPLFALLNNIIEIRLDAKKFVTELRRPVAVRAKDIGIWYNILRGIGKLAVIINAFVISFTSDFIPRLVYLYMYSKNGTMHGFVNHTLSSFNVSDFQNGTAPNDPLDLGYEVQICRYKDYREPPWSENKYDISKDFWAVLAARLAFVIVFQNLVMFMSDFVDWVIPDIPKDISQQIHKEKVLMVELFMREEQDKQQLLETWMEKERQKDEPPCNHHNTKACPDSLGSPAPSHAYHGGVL
Summary of the method: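 FRT cells stably co-expressing human TMEM16A (abc isoform) and YFP-F46L/H148Q/I152L were grown 8–24 h at 37 °C under perfusion on fibronectin-coated coverglass. Cells were perfused 10 min with a gradient between PBS and PBS containing 30 μM test compound. Solution was then switched to 70 mM I− plus 50 μM ATP. YFP fluorescence was imaged at 2 Hz, and the Hill equation was fitted.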

[2] = molecular target: T2, human CFTR (Homo sapiens, UniProt P13569); assay: Single-shot microfluidics YFP fluorescence iodide influx assay, CFTR
[3] = molecular target: T2, human CFTR; assay: Conventional plate reader YFP fluorescence iodide influx assay, CFTR

T2 sequence (P13569 whole entry): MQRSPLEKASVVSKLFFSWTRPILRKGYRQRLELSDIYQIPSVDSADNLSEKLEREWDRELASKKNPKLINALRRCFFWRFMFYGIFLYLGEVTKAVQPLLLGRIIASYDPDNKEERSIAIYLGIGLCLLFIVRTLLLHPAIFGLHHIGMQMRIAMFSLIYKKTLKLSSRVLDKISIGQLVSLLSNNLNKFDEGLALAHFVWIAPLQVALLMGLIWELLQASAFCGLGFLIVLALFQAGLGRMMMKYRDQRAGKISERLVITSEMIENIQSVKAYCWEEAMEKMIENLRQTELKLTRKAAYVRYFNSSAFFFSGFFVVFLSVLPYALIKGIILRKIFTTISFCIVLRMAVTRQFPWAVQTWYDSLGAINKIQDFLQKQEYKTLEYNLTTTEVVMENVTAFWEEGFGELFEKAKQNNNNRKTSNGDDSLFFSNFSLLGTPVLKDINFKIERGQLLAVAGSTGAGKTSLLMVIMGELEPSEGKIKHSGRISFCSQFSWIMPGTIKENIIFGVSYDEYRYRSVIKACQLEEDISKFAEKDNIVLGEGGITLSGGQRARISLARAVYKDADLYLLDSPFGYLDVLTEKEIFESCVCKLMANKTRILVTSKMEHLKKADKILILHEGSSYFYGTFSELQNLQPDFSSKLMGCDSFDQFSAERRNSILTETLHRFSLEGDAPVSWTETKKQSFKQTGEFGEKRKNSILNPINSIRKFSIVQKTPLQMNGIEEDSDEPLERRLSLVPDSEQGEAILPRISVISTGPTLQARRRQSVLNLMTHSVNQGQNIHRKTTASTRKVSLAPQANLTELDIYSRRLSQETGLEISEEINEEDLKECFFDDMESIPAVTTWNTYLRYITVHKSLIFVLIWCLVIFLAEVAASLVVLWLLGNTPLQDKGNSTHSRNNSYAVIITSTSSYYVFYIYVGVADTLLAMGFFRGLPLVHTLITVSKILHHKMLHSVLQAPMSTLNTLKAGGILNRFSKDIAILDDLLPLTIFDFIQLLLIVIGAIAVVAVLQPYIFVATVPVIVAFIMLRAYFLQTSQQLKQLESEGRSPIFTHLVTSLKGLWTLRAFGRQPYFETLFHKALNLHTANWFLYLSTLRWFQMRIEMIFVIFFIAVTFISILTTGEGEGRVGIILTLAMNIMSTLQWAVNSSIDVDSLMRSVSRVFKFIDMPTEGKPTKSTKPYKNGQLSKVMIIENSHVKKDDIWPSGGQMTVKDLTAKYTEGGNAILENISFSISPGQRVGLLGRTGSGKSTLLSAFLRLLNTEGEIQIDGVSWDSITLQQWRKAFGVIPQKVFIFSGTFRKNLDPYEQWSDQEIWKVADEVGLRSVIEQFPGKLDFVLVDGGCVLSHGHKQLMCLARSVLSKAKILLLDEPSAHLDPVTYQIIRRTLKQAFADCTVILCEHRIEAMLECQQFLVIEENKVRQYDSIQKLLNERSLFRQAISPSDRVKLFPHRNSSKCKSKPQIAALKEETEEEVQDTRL

nH (Hill coefficient, TMEM16A inhibition, single-shot microfluidics) [1]: 2.2
Compound: CCc1c(C)nc(SCC(=O)Nc2nc(-c3ccc(OC)cc3)cs2)[nH]c1=O [TMinh-A01]

nH (Hill coefficient, CFTR inhibition, single-shot microfluidics) ([2]; CFTR-expressing FRT cells, 5 μM forskolin, fitted dose-response, Fig. 3E): 1.4
Compound: CFTRinh-172

Compound: C=C[C@@]1(C)CC(=O)[C@]2(O)[C@@]3(C)[C@@H](O)CCC(C)(C)[C@@H]3[C@H](O)[C@H](OC(C)=O)[C@@]2(C)O1 [forskolin]
IC50 [2]: 3.2 ± 0.2 µM
nH (Hill coefficient, CFTR activation, single-shot microfluidics) ([2]; CFTR-expressing FRT cells, fitted dose-response, Fig. 3C): 1.8
IC50 [3]: 2.9 ± 0.4 µM

— paper PMC3904508 (Lab on a chip, 2013)
